This is an account of results in ChEMBL document CHEMBL1140375, “Selective inhibitors of the serine protease plasmin: probing the S3 and S3' subsites using a combinatorial library” (J Med Chem, 2005).

Structures are written as SMILES. Starred links: 1 amine or outer side, 2 acyl side, 3 side chain; linkers in the order of their positions; H or OH if unused. Non-standard residues stand in square brackets, D forms with d. Residues, ends and D or L forms follow the SMILES beside them. *: point of attachment. Gly(2S-L-tryptophyl) = N[C@H](C(=O)O)C(=O)[C@@H](N)Cc1c[nH]c2ccccc12; X1 = O=C1[C@@H](CCC(=O)[*:2])CCC[C@H]1N[*:1]; Cbz = O=C(OCc1ccccc1)*

One test deals with Plasminogen (Homo sapiens, UniProt P00747). Nature of the test: Inhibitory concentration against plasmin. The gist of the method:
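Plasmin is cleaving D-Val-Leu-Lys-pNA, kept constant at its measured KM (167 μM). Reactions were run at 25 °C in 50 mM sodium phosphate buffer, pH 7.4, containing 10% DMSO final. Initial velocity was read as p-nitroaniline release at 405 nm between 30 and 120 s post-mixing. IC50 was determined from inhibited versus uninhibited rates.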

In a further test the target is Prothrombin (Homo sapiens, UniProt P00734). In words: Inhibitory concentration against thrombin. The gist of the method:
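Thrombin is tested against chromogenic D-Phe-Pip-Arg-pNA at its KM, measured as 45 μM. Conditions were 50 mM sodium phosphate (pH 7.4), 10% DMSO final, 25 °C. p-Nitroaniline formation was followed at 405 nm from 30 to 120 s after mixing to give initial rates, from which IC50 was obtained.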

Another test deals with Plasma kallikrein (Homo sapiens, UniProt P03952). Nature of the test: Inhibitory concentration against kallikrein.
Chain of Plasma kallikrein (P03952 20-390 limits assumed): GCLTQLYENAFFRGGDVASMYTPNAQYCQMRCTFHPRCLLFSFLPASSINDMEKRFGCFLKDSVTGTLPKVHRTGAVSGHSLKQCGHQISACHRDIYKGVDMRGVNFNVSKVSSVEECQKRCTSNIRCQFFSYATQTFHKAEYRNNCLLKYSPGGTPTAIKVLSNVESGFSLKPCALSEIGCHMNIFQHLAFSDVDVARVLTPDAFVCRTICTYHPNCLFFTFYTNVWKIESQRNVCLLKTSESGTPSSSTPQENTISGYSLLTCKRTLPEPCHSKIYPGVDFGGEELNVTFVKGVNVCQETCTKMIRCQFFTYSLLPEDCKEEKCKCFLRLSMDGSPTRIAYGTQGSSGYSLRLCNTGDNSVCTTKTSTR
Chain of Plasma kallikrein (P03952 391-638 limits assumed): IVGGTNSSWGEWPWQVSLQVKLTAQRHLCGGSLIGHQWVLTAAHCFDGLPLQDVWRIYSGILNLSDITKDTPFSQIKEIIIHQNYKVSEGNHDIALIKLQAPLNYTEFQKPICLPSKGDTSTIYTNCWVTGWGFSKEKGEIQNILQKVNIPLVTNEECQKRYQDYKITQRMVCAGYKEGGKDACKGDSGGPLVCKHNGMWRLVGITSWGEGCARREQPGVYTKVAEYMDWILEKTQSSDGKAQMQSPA
For the next test, the target named is Serine protease 1 (Homo sapiens, UniProt P07477). In words: Inhibitory concentration against trypsin. Summed up: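 For trypsin, the substrate was D-Phe-Pip-Arg-pNA at its KM of 122 μM. Assays were run at 25 °C in 50 mM sodium phosphate pH 7.4 with 10% DMSO final. Initial rates came from the 405 nm p-nitroaniline signal over 30–120 s after mixing. IC50 values came from comparing rates with and without inhibitor.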
Chain of Serine protease 1 (P07477 whole entry): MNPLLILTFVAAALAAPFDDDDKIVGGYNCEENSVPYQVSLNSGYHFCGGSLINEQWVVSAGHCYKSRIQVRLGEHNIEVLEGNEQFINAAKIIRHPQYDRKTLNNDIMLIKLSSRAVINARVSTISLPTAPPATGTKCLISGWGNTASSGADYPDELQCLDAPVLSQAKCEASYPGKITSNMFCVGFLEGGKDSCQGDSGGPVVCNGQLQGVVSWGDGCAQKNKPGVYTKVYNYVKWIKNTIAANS

Chain of Plasminogen (P00747 97-580 limits assumed): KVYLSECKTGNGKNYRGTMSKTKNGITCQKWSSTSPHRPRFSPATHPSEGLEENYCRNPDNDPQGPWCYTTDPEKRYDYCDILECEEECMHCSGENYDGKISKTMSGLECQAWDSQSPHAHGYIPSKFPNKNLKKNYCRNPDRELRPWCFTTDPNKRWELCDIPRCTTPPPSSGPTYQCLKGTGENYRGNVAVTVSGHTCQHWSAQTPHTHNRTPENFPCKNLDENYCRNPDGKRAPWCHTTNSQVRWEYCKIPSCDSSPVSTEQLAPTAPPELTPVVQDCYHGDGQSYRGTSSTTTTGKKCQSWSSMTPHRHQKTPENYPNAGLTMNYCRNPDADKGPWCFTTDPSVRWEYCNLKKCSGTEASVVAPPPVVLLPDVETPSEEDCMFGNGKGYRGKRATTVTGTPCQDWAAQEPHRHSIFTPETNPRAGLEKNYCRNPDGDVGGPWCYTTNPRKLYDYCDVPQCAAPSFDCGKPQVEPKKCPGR
Chain of Plasminogen (P00747 581-810 limits assumed): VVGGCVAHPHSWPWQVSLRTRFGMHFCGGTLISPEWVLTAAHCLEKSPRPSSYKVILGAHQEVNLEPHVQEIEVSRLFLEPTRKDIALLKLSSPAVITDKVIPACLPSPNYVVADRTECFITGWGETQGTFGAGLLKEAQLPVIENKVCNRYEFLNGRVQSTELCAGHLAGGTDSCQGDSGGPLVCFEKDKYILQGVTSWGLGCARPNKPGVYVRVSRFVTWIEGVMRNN

For `CC[C@H](C)[C@H](N)C(=O)[C@H](NC(=O)[C@@H](NC(=O)CC[C@H]1CCC[C@@H](NC(=O)[C@@H](NC(=O)[C@@H](NC(=O)OCc2ccccc2)C(=O)[C@@H](N)Cc2c[nH]c3ccccc23)C(=O)[C@@H](N)Cc2c[nH]c3ccccc23)C1=O)C(=O)[C@@H](N)Cc1c[nH]c2ccccc12)C(=O)OC`, on Plasminogen, the concentration for half-maximal inhibition (IC50) (as a rule, the concentration at which inhibition is half-maximal) worked out at 13.5 µM.

Consider `COC(=O)[C@@H](NC(=O)[C@@H](NC(=O)CC[C@H]1CCC[C@@H](NC(=O)[C@@H](NC(=O)[C@@H](NC(=O)OCc2ccccc2)C(=O)[C@@H](N)Cc2c[nH]c3ccccc23)C(=O)[C@@H](N)Cc2c[nH]c3ccccc23)C1=O)C(=O)[C@@H](N)Cc1c[nH]c2ccccc12)C(=O)[C@@H](N)Cc1ccc(O)cc1`, for which the IC50 is > 400 µM on Prothrombin, 2.7 µM against Plasminogen, > 400 µM against Plasma kallikrein and > 400 µM against Serine protease 1.

As to `COC(=O)[C@@H](NC(=O)[C@@H](NC(=O)CC[C@H]1CCC[C@@H](NC(=O)[C@@H](NC(=O)[C@@H](NC(=O)OCc2ccccc2)C(=O)[C@@H](N)Cc2c[nH]c3ccccc23)C(=O)[C@@H](N)Cc2c[nH]c3ccccc23)C1=O)C(=O)[C@@H](N)Cc1c[nH]c2ccccc12)C(=O)[C@@H](N)Cc1ccccc1`, inhibition against Plasminogen was half-maximal at 3.3 µM (IC50). In other words, the single-digit micromolar range.

On Plasminogen, `COC(=O)[C@@H](NC(=O)[C@@H](NC(=O)CC[C@H]1CCC[C@@H](NC(=O)[C@@H](NC(=O)[C@@H](NC(=O)OCc2ccccc2)C(=O)[C@@H](N)Cc2c[nH]c3ccccc23)C(=O)[C@@H](N)Cc2c[nH]c3ccccc23)C1=O)C(=O)[C@@H](N)Cc1c[nH]c2ccccc12)C(=O)[C@H](C)N` returned a concentration for half-maximal inhibition (IC50) of 6.6 µM. This IC50 is about 2-fold higher than that of the compound before.

Regarding `COC(=O)[C@@H](NC(=O)[C@@H](NC(=O)CC[C@H]1CCC[C@@H](NC(=O)[C@@H](NC(=O)[C@@H](NC(=O)OCc2ccccc2)C(=O)[C@@H](N)Cc2c[nH]c3ccccc23)C(=O)[C@@H](N)Cc2c[nH]c3ccccc23)C1=O)C(=O)[C@@H](N)Cc1c[nH]c2ccccc12)C(=O)[C@@H](N)Cc1c[nH]c2ccccc12` (Cbz-[Gly(2S-L-tryptophyl)][Gly(2S-L-tryptophyl)][X1][Gly(2S-L-tryptophyl)][Gly(2S-L-tryptophyl)]-OMe), the IC50 on Plasminogen is 3.6 µM.

As to `COC(=O)[C@@H](NC(=O)[C@@H](NC(=O)CC[C@H]1CCC[C@@H](NC(=O)[C@@H](NC(=O)[C@@H](NC(=O)OCc2ccccc2)C(=O)[C@@H](N)Cc2c[nH]c3ccccc23)C(=O)[C@@H](N)Cc2c[nH]c3ccccc23)C1=O)C(=O)[C@@H](N)Cc1c[nH]c2ccccc12)C(=O)[C@@H](N)C(C)C`, on Plasminogen, half-maximal inhibition (IC50) was put at 14.1 µM.

`COC(=O)[C@@H](NC(=O)[C@@H](NC(=O)CC[C@H]1CCC[C@@H](NC(=O)[C@@H](NC(=O)[C@@H](NC(=O)OCc2ccccc2)C(=O)[C@@H](N)Cc2c[nH]c3ccccc23)C(=O)[C@@H](N)Cc2c[nH]c3ccccc23)C1=O)C(=O)[C@@H](N)Cc1c[nH]c2ccccc12)C(=O)[C@@H](N)CC(C)C`: the IC50 against Plasminogen amounted to 3.2 µM.
